Only some compounds are listed: those with a hit (about 1.4% of all), similar ones and a draw of the others.
DDE Tn6 FP inh – disrupts Tn6 cyclic peptide binding to fibrin D-Dimer-E complex; Fibrin DD(E) TRITC-Tn6 fluorescence polarization displacement; inhibition, % at 8.3 µM; 370,000 tested, 0.21% active;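 active means inhibition above a per-campaign cutoff: mean of compounds within control limits plus 3 SD, cut at about 15% in these data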;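 further: 0% = median of all compound wells on the plate and 100% = blocking peptide control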
Target sequence (P02675 whole entry, looked up): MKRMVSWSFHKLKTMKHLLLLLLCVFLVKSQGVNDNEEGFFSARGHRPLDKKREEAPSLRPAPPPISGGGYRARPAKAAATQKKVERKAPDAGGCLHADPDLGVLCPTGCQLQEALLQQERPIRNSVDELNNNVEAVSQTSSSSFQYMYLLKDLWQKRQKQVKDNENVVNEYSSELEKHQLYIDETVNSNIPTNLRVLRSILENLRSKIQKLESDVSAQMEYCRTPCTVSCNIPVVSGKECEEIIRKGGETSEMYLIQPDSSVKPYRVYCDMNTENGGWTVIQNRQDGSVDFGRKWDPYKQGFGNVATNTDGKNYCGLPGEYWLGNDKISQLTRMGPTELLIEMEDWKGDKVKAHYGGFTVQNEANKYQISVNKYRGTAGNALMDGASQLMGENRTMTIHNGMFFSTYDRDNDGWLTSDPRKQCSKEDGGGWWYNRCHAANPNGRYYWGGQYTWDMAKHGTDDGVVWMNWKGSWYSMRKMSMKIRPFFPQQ
Arrestin-AP2 inh – human beta-arrestin and AP2 interaction inhibition. FITC-arrestin peptide / GST-AP2 beads, flow cytometry; AP2 beta2 appendage carries R879A mutation. inhibition, % at 10 µM. 340,000 tested, 0.31% active. AID 504490;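 active means inhibition above a set limit, near 3 SD of compounds lacking own fluorescence, cut at about 54% in these data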;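 further: plate controls were DMSO wells for no effect and 5 µM unlabelled arrestin peptide for full effect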
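system = GST-tagged AP2 beta2-adaptin appendage (R879A) on 4 µm glutathione beads | reagent = FITC-labelled arrestin peptide probe, 50 nM final | schedule = compound with beads 12 min RT, then probe 1 h RT | signal = HyperCyt-sampled flow cytometry, FL1 channel, ex 488/em 535 nm | read-out = percent response from loss of bead-bound FITC fluorescence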
Tn7 DDE FP – disrupts Tn7 cyclic peptide binding to fibrin D-Dimer-E complex | P02675 | FP displacement of FITC-Tn7 peptide from fibrin DD(E); 0% = median of compound wells per plate | inhibition, % at 8.3 µM | 370,000 tested, 0.13% active;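 active means inhibition above the mean of compounds falling within the control limits plus 3 SD of them, cut at about 14% in these data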;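 further: 0% = plate median of compound wells and 100% = 10 µM Aha-Tn7 peptide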
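Assay system: human fibrin DD(E). Input: DD(E) 2 µM final. Medium: Tris buffer with calcium and detergent, pH 7.8. Compound dosing: single point at 8.3 µM. Timing: 10 min plus 3 h, room temperature. Technique: fluorescence polarization of the labelled Tn7 tracer. Read-out: percent inhibition. Replicates: singlicate testing.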
CAL PDZ FP-1 – inhibitors of human CAL PDZ peptide binding; purified CAL PDZ, TMR-peptide fluorescence polarization, 1 h; Q9HD26; AID 602252; 300,000 tested, 0.92% active; inhibition, % at 24.9 µM;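 active means mean inhibition of at least 30% with at least half of replicates also reaching 30%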;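 further: 0% = DMSO neutral control and 100% = excess unlabeled competitor peptide PRC23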
CAL PDZ FP-2 – blocks peptide binding to human CAL PDZ domain. purified CAL PDZ, TMR-peptide fluorescence polarization, 1 h. inhibition, % at 20 µM. 330,000 tested, 0.02% active. AID 504414;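 active means highest replicate inhibition of at least 40%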;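 further: plate controls were DMSO neutral control wells for no effect and unlabeled competitor peptide control wells for full effect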
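material = purified tagged CAL PDZ domain construct (CerCALP) | buffer or medium = sodium phosphate/NaCl buffer pH 7.4 with TCEP, IgG, Thesit | reagent = TMR-labelled reporter peptide T*-PRC34 bound in PDZ groove | incubation = 1 h room-temperature incubation prior to read | measured by = fluorescence polarization (mP) | evaluation = percent inhibition from loss of millipolarization | control set = unlabelled peptide and DMSO controls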
The depositor's hits bear a star.

How did COc1cccc(OCCOc2ccc(/C=C3\C(=N)N4N=C(S(C)(=O)=O)SC4=NC3=O)cc2OC)c1 do in these assays?
DDE Tn6 FP inh: -4; Arrestin-AP2 inh: 2; Tn7 DDE FP: 3; CAL PDZ FP-1: 55*; CAL PDZ FP-2: -5

How did OC(c1ccccc1)(c1ccccc1)C1CCN(CCCNc2ccc(C(F)(F)F)cc2)CC1 do in these assays?
DDE Tn6 FP inh: 5; Tn7 DDE FP: -3

Results for O=C(Nc1cccnc1)c1cc(-c2ccc(Br)cc2)on1 ?
DDE Tn6 FP inh: 7; Arrestin-AP2 inh: -3; Tn7 DDE FP: -3; CAL PDZ FP-2: 0

Results for CCOC(=O)c1cnn(-c2ccccc2)c1NC(=O)CN1CCCCC1 ?
DDE Tn6 FP inh: -2; Arrestin-AP2 inh: -11; Tn7 DDE FP: -1; CAL PDZ FP-1: 34*; CAL PDZ FP-2: 1

Results for O=C(Nc1cccnc1)c1cc(-c2ccccc2)on1 ?
DDE Tn6 FP inh: 3; Arrestin-AP2 inh: 1; Tn7 DDE FP: 3; CAL PDZ FP-1: 122*

How did CCOC(=O)[C@@]12CCCC3=C1N(CCC3)C(=O)[C@H]2CC(=O)NCCc1ccccc1OC do in these assays?
DDE Tn6 FP inh: 4; Tn7 DDE FP: 0

Results for Cc1ccc(CN2CCCCC(NC(=O)c3ccc(C)cc3)C2=O)cc1 (stereo not given) ?
DDE Tn6 FP inh: 4; Tn7 DDE FP: 12

How did Cc1c(NC(=O)c2cc(-c3ccc(O)cc3)on2)c(=O)n(-c2ccccc2)n1C do in these assays?
DDE Tn6 FP inh: 7; Arrestin-AP2 inh: 2; Tn7 DDE FP: 4; CAL PDZ FP-1: 35*; CAL PDZ FP-2: -1

What do the screens show for `CC(C)(C)N(Cc1cn(Cc2ccccc2)nn1)S(=O)(=O)c1ccccc1Br`?
DDE Tn6 FP inh: -2; Tn7 DDE FP: -2

Results for CC1(C)C=C2C(N(CC3CC3)C(=N)N2C(=O)OCc2ccccc2)n2c(=O)n(-c3ccccc3)c(=O)n21 (stereo not given) ?
DDE Tn6 FP inh: 5; Tn7 DDE FP: -8

Results for Cc1ccc(C(=O)N2CCC(N3CCC(C(=O)N4CCOCC4)CC3)CC2)cc1C ?
DDE Tn6 FP inh: -3; Arrestin-AP2 inh: -5; Tn7 DDE FP: -3; CAL PDZ FP-1: 74*; CAL PDZ FP-2: -1

How did O=C(c1cccc(Cl)c1)N1CCC(C(=O)N2CCN(Cc3ccccc3)CC2)CC1 do in these assays?
DDE Tn6 FP inh: 7; Arrestin-AP2 inh: -7; Tn7 DDE FP: -2; CAL PDZ FP-1: 45*; CAL PDZ FP-2: 0

How did COc1cccc(CNC(=O)c2cc3c(C)nc4ccccc4c3o2)c1 do in these assays?
DDE Tn6 FP inh: -2; Arrestin-AP2 inh: 7; Tn7 DDE FP: 3; CAL PDZ FP-2: -4

How did Nc1ccc(-c2c3ccc(=O)cc-3oc3cc(O)ccc23)cc1C(=O)O do in these assays?
DDE Tn6 FP inh: 11; Arrestin-AP2 inh: -22; Tn7 DDE FP: -6; CAL PDZ FP-1: 41*; CAL PDZ FP-2: -2

Results for CC(C)N(C[C@@H]1CSCCS(=O)(=O)N1)C1CCCCC1 ?
DDE Tn6 FP inh: -3; Tn7 DDE FP: 5

What do the screens show for `CCOC(=O)CSc1nc2sc3c(c2c(=O)n1-c1ccccc1)CCN(C(C)C)C3`?
DDE Tn6 FP inh: 19*; Arrestin-AP2 inh: 13; Tn7 DDE FP: 4; CAL PDZ FP-1: 3; CAL PDZ FP-2: -1

How did Cc1ccc(NS(=O)(=O)c2ccc(Cl)c(N=Nc3c(O)[nH]c(=O)[nH]c3=O)c2)cc1Cl do in these assays?
DDE Tn6 FP inh: 5; Arrestin-AP2 inh: -5; Tn7 DDE FP: 5; CAL PDZ FP-1: 31*; CAL PDZ FP-2: 0

What do the screens show for `COc1ccc(C(C)(C)C)cc1NC(=O)COC(=O)C1=NNC(=O)CC1`?
DDE Tn6 FP inh: 4; Arrestin-AP2 inh: -6; Tn7 DDE FP: 3; CAL PDZ FP-1: 133*; CAL PDZ FP-2: 0

Results for CCN(CC)c1ccc(N2C(=O)CSC2=S)cc1 ?
DDE Tn6 FP inh: 3; Arrestin-AP2 inh: 0; Tn7 DDE FP: 1; CAL PDZ FP-1: 45*; CAL PDZ FP-2: -4

Results for CCOC(=O)C(/C=N/c1cc(C)nn1-c1ccccc1)=C(\C)O ?
DDE Tn6 FP inh: -3; Arrestin-AP2 inh: -9; Tn7 DDE FP: -9; CAL PDZ FP-1: 61*; CAL PDZ FP-2: -2

How did CCC(C)c1ccc(N(CC(=O)NC(C)(C)C)C(=O)CNC(=O)c2cccs2)cc1 (stereo not given) do in these assays?
DDE Tn6 FP inh: 1; Arrestin-AP2 inh: 4; Tn7 DDE FP: -8; CAL PDZ FP-1: 32*; CAL PDZ FP-2: -1

How did Cn1c(=O)c(N)c2c3c(c(Br)ccc31)C(=O)c1ccccc1-2 do in these assays?
DDE Tn6 FP inh: 16*; Arrestin-AP2 inh: 3; Tn7 DDE FP: -6; CAL PDZ FP-1: -7; CAL PDZ FP-2: 0

How did CN=C1S/C(=C/c2cc(C)n(-c3ccc(Cl)cc3F)c2C)C(=O)N1C do in these assays?
DDE Tn6 FP inh: 7; Tn7 DDE FP: 0

Results for Cc1sc(NC(=O)CS(=O)(=O)c2ccccc2)c(C#N)c1C ?
DDE Tn6 FP inh: 4; Arrestin-AP2 inh: -21; Tn7 DDE FP: 1; CAL PDZ FP-1: -7; CAL PDZ FP-2: -3

What do the screens show for `CCOC(=O)N1CCN(C(=O)C[C@H]2C[C@@]3(C(=O)OC)C(=C[C@H](C(C)C)O[C@@H]3C3CC3)N(Cc3ccco3)C2=O)CC1`?
DDE Tn6 FP inh: -2; Tn7 DDE FP: -2

Results for O=C1C=CC(=O)c2c(O)c(CO)c(CO)c(O)c21 ?
DDE Tn6 FP inh: -9; Arrestin-AP2 inh: 58*; Tn7 DDE FP: 4; CAL PDZ FP-1: 7; CAL PDZ FP-2: 3

Results for CSCC(C)N1CCC(n2nccc2NC(=O)CCCc2ccccc2)CC1 (stereo not given) ?
DDE Tn6 FP inh: -7; Arrestin-AP2 inh: 1; Tn7 DDE FP: 8; CAL PDZ FP-1: 0; CAL PDZ FP-2: -2

How did O=C(c1cccc(S(=O)(=O)NCc2ccccc2)c1)N1CCCC1 do in these assays?
DDE Tn6 FP inh: 0; Arrestin-AP2 inh: -8; Tn7 DDE FP: -2; CAL PDZ FP-1: 85*; CAL PDZ FP-2: -1

What do the screens show for `CC(C)c1cc(C(C)C)c(S(=O)(=O)NCC(=O)N2CCN(c3ncccn3)CC2)c(C(C)C)c1`?
DDE Tn6 FP inh: 7; Tn7 DDE FP: -8

Results for COc1ccccc1CNC(=O)C1=C(C)C(=O)OC12CCC(C)CC2 (stereo not given) ?
DDE Tn6 FP inh: 2; Arrestin-AP2 inh: 0; Tn7 DDE FP: 5; CAL PDZ FP-1: -2; CAL PDZ FP-2: 0

How did COCc1nnc(NS(=O)(=O)c2c(C)cc(C)cc2C)s1 do in these assays?
DDE Tn6 FP inh: 7; Arrestin-AP2 inh: -2; Tn7 DDE FP: 8; CAL PDZ FP-1: 35*

Assay outcomes as filed in PubChem BioAssay.
